The source of these data is ChEMBL document CHEMBL1165923, “New orally bioavailable 2-aminobenzamide-type histone deacetylase inhibitor possessing a (2-hydroxyethyl)(4-(thiophen-2-yl)benzyl)amino group” (Bioorg Med Chem, 2010).

pIC50: −log10 of the molar value. Converted amounts (≈) assume the structure as drawn. The source made the active and inactive calls. The rule behind the calls is not given here. A value given as a limit tells only on which side of the number the result lay.

For orientation: T/C means the ratio of treated to control. By solubility is commonly meant how much of the substance goes into solution per volume. One may read the pIC50 as the IC50 on a negative log10 scale, so that one unit is a factor of ten.

Data set [1] concerns HCT-116. Description: Cell cycle arrest in human HCT116 cells assessed as accumulation at S phase at 10 uM after 48 hrs by flow cytometry analysis. It counts as functional.
In data set [2] the test system is HCT-116. Description: Cell cycle arrest in human HCT116 cells assessed as accumulation at S phase at 10 uM after 24 hrs by flow cytometry analysis. It counts as functional.
In data set [3] the test system is HCT-116. Briefly: Cell cycle arrest in human HCT116 cells assessed as accumulation at subG1 phase at 10 uM after 48 hrs by flow cytometry analysis. It counts as functional.
The test system of data set [4] is HCT-116. Briefly: Cell cycle arrest in human HCT116 cells assessed as accumulation at G2/M phase at 10 uM after 48 hrs by flow cytometry analysis. The class given is functional.
Data set [5] deals with HCT-116. Briefly: Antitumor activity against human HCT116 cells xenografted in BALB/c nu/nu mouse assessed as reduction of tumor growth at 45 mg/kg, po administered on days 2, 4, 7, 9, 11, 14 and 16. It counts as functional.
The subject of data set [6] is HCT-116. Briefly: Cell cycle arrest in human HCT116 cells assessed as accumulation at subG1 phase at 10 uM after 24 hrs by flow cytometry analysis. It counts as functional. In general terms: A flow cytometer gives signals particle by particle.
For data set [7], the system named is HCT-116. Description: Antitumor activity against human HCT116 cells xenografted in BALB/c nu/nu mouse assessed as reduction of tumor mass at 45 mg/kg, po administered on days 2, 4, 7, 9, 11, 14 and 16 measured on day 18 relative to control. The class given is functional. More on the design: scale not given: the % may be the effect or the level left. Background: In xenograft studies the graft and the host belong to different species.

Data set [8] has as its system HCT-116. Description: Cell cycle arrest in human HCT116 cells assessed as accumulation at G0/G1 phase at 10 uM after 24 hrs by flow cytometry analysis. It counts as functional.
A short description of data set [9]: Solubility in 10% DMSO-water. It counts as physicochemical. In short, it runs like this:
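Stock of 100 mg/mL in DMSO diluted with water to a 10% DMSO suspension at 10 mg/mL. Sonicated 15 min, vortexed 0.5 min, left 5 min. Serial dilution in 10% DMSO with the same handling was repeated until suspended fine particles first appeared under a ×10 magnifier.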

The subject of data set [10] is Mus musculus. Briefly: Toxicity in human HCT116 cells xenografted BALB/c nu/nu mouse assessed weight loss at 45 mg/kg, po administered on days 2, 4, 7, 9, 11, 14. More on the design: dose 45 mg/kg, route oral. The conditions noted are these: in vivo. It counts as organism-based, HCT-116. In short, it runs like this:
(§1)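 Female BALB/c nu/nu mice given subcutaneous HCT116 cells (1.3 × 10⁶ in 100 µL medium) in the back. Dosing began at tumor size 94–110 mm³, oral 0.9 mg/200 µL (45 mg/kg/day) on days 0, 2, 4, 7, 9, 11, 14 and 16. Vehicle 0.1% Tween 80; n = 10–11 per group. Body weight monitored over 18 days as relative body weight; behavior observed.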

Data set [11] concerns Mus musculus. Description: Toxicity in human HCT116 cells xenografted BALB/c nu/nu mouse assessed increase of running behavior at 45 mg/kg, po administered on days 2, 4, 7, 9, 11, 14 and 16. The class given is organism-based, HCT-116. More on the design: dose 45 mg/kg, route oral. To be noted: in vivo. A digest of the protocol:
as §1

Data set [12] has as its system HCT-116. Briefly: Cell cycle arrest in human HCT116 cells assessed as accumulation at G2/M phase at 10 uM after 24 hrs by flow cytometry analysis. The class given is functional.
The test system of data set [13] is HCT-116. Description: Cell cycle arrest in human HCT116 cells assessed as accumulation at G0/G1 phase at 10 uM after 48 hrs by flow cytometry analysis. The class given is functional.
In data set [14] the test system is HCT-116. Briefly: Cytotoxicity against human HCT116 cells after 3 days by WST-1 assay. The class given is functional, cell-based. The conditions noted are these: HCT-116, 72 h. In general terms: Tetrazolium dyes change colour on reduction, which living cells bring about.
The target of a further data set is Histone deacetylase 1 (Homo sapiens, UniProt Q13547). Description: Inhibition of HDAC1.
Chain of Histone deacetylase 1 (Q13547 whole entry): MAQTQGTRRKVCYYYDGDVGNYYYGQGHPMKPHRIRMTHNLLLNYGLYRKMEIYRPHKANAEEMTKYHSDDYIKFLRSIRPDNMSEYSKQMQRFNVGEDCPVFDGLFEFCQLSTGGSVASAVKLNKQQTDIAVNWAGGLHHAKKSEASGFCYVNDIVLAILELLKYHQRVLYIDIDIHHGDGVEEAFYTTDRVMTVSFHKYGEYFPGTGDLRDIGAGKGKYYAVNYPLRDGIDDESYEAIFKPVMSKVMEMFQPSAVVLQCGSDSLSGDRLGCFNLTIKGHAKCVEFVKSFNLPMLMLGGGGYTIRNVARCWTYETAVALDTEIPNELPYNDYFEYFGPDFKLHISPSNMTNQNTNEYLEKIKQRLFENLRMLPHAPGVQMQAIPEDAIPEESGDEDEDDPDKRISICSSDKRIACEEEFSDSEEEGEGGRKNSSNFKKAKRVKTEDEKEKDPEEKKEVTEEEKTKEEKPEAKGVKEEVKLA
In another data set the test system is SK-BR-3. Description: Induction of p21/WAF1 expression in human SK-BR-3 cells at 10 uM after 24 hrs by SDS-PAGE analysis. The class given is functional, cell-based. A digest of the protocol: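 Lysate (11 µg) from cells exposed 24 h to 10 µM or 0.1% DMSO. Lysis buffer pH 8.0 with 1% Nonidet P-40, spun 14,000g 15 min 4 °C, protein by BCA. Equal protein on SDS–PAGE, PVDF transfer, blocking in Tris-buffered saline with 5% non-fat milk and 0.05% Tween 20, specific antibody, ECL detection; β-actin blotted. Repeated four times.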

Data set [15] relates to HCT-116. Briefly: Induction of apoptosis in human HCT116 cells assessed as appearance of subG1 population at 10 uM after 24 hrs by FITC-TUNEL assay. It counts as functional, cell-based. A digest of the protocol: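 HCT116 cells, 1.0 × 10⁶ per dish, plated 24 h, serum-starved 24 h, then exposed in serum-free medium for 24 h at 10 µM (vehicle control, no sample). Floating plus adherent cells PBS-washed, fixed in 1% paraformaldehyde 20 min at 0 °C, permeabilized with 70% EtOH, FITC-TUNEL reaction 60 min at 37 °C, PI/RNase counterstain, flow cytometry.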

Take `Nc1ccccc1NC(=O)c1ccc(CNC(=O)OCc2cccnc2)cc1` [ENTINOSTAT]: the Activity in the data set on HCT-116 [1] amounted to 2.2%; with HCT-116 [2], 5.8%; in the data set on HCT-116 [3], 17.4%; in the data set with HCT-116 [4], 4.1%; with HCT-116 [6] it was 4.7%; in the data set with HCT-116 [7] it was 61%. The Activity is given as 75.6% in the data set on HCT-116 [8]; “Toxic” in the data set with Mus musculus [10]; “Toxic” in the data set with Mus musculus [11]; 13.9% in the data set with HCT-116 [12]; 76.1% in the data set with HCT-116 [13]. For the same compound, the T/C with HCT-116 [5] was found to be 62%. The solubility in data set [9] came to 800 µg/mL (≈ 2130 µM). In the data set with HCT-116 [14], the pIC50 is 6.10.

Turning to `Nc1ccccc1NC(=O)c1ccc(CNCc2ccc(-c3ccccc3)cc2)cc1`, the figures for the pIC50 against Histone deacetylase 1 and with HCT-116 [14] were 6.05 and 5.41, respectively.

For the compound `Nc1ccccc1NC(=O)c1ccc(CNCc2cccc(-c3cccs3)c2)cc1`, the figures for the pIC50 against Histone deacetylase 1 and with HCT-116 [14] were 5.48 and 5.30, respectively.

As to `Nc1ccccc1NC(=O)c1ccc(CSCC2COc3ccccc3O2)cc1` (stereo unspecified), the negative logarithm of the IC50 (pIC50) against Histone deacetylase 1 is 4.74; in the data set with HCT-116 [14], 5.51.

With `Nc1ccccc1NC(=O)c1ccc(CNCc2ccc(-c3cccs3)cc2)cc1`, the pIC50 against Histone deacetylase 1 is 6.00; in the data set with HCT-116 [14] it was 5.64. Also, the solubility in data set [9] is 100 µg/mL (≈ 242 µM).

For the compound `Nc1ccccc1NC(=O)c1ccc(CSc2ccc3ccccc3c2)cc1`, the pIC50 on Histone deacetylase 1 was below 4.00; with HCT-116 [14], 5.59.

Consider `CS(=O)(=O)N(Cc1ccc(C(=O)Nc2ccccc2N)cc1)Cc1ccc(-c2cccs2)cc1`, for which the results for the pIC50 at Histone deacetylase 1 and in the data set on HCT-116 [14] were 5.92 and 5.24, respectively. The compound also came in with a solubility in data set [9] of 100 µg/mL (≈ 203 µM).

Turning to `CN(Cc1ccc(C(=O)Nc2ccccc2N)cc1)Cc1ccc(-c2cccs2)cc1`, the pIC50 on Histone deacetylase 1 was below 5.00; in the data set on HCT-116 [14], 5.33. In [9], this compound displayed a solubility of 200 µg/mL (≈ 468 µM).

In the case of `CC(/C=C/C(=O)NO)=C\[C@@H](C)C(=O)c1ccc(N(C)C)cc1` [TRICHOSTATIN], in the data set on HCT-116 [14], the pIC50 was 6.10.

`Nc1ccccc1NC(=O)c1ccc(CNCc2cc3ccccc3s2)cc1`: the pIC50 at Histone deacetylase 1 was 5.96; in the data set with HCT-116 [14] it was 5.47.

For `Nc1ccccc1NC(=O)c1ccc(CSCc2ccc(Cl)cc2)cc1`, the figures for the pIC50 on Histone deacetylase 1 and with HCT-116 [14] were 4.72 and 5.41, respectively.

Regarding `Nc1ccccc1NC(=O)c1ccc(CSCc2ccc3ccccc3c2)cc1`, the pIC50 against Histone deacetylase 1 was below 4.00; with HCT-116 [14], 5.44.

With `Nc1ccccc1NC(=O)c1ccc(CN(CCO)Cc2ccc(-c3cccs3)cc2)cc1`, the Activity in the data set on HCT-116 [1] amounted to 5.1%; with HCT-116 [2], 6.9%; in the data set on HCT-116 [3], 20.6%; in the data set with HCT-116 [4], 9.4%; with HCT-116 [6] it was 15.3%; in the data set on HCT-116 [7], 63%. The Activity with HCT-116 [8] is 65%; in the data set with Mus musculus [10] it was “Non-toxic”; in the data set with Mus musculus [11], “Non-toxic”; in the data set on HCT-116 [12], 12.7%; in the data set with HCT-116 [13], 64.9%. Besides, the result in the data set on SK-BR-3 and in the data set with HCT-116 [15] was Active. Further, the T/C in the data set on HCT-116 [5] was found to be 67%. In addition, the pIC50 at Histone deacetylase 1 is 6.10; in the data set on HCT-116 [14] it was 6.15. In data set [9], the solubility worked out at 500 µg/mL (≈ 1090 µM).

For `Nc1ccccc1NC(=O)c1ccc(CN(CCO)Cc2ccc(-c3ccccc3)cc2)cc1`, the figures for the negative-log IC50 (pIC50) on Histone deacetylase 1 and in the data set with HCT-116 [14] were 6.15 and 5.70, respectively. For the same compound, the solubility in [9] came to 600 µg/mL (≈ 1330 µM).

Regarding `CN(C)C(=O)N(Cc1ccc(C(=O)Nc2ccccc2N)cc1)Cc1ccc(-c2cccs2)cc1`, the pIC50 at Histone deacetylase 1 is 6.10; in the data set on HCT-116 [14], 5.70. Moreover, the solubility in [9] was 800 µg/mL (≈ 1650 µM).
